Source: PubChem
HTRA1 inhibitor – HTRA1 (human) protease inhibition; recombinant HTRA1, FP-rhodamine activity-based probe, fluorescence polarization; Q92743; AID 504803; actives 0.5% (n = 340,000); inhibition, % at 5.96 µM; in the data active means inhibition above about 36%;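 further: 0% = enzyme with DMSO and 100% = wells lacking enzyme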
Target sequence (Q92743 whole entry, looked up): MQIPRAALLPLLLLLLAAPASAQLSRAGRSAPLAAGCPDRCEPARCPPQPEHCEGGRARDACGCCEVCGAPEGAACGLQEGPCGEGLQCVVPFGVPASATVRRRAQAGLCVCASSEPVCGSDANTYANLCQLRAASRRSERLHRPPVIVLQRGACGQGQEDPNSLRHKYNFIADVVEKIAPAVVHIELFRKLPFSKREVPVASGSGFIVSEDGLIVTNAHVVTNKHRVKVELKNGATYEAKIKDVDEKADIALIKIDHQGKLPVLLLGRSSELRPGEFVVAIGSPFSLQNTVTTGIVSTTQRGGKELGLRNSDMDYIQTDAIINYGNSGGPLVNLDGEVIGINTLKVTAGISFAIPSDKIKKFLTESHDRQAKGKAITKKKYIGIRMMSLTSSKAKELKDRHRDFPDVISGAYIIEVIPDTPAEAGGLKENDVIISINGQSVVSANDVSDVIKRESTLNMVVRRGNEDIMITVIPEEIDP
SIAE primary – blocks human sialic acid acetylesterase. Q9HAT2. SIAE FP-Rh probe binding, fluorescence polarization. inhibition, % at 9.66 µM. actives 0.69% (n = 370,000). AID 1053197;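 active means inhibition above a cutoff: mean of compounds within the control limits plus 3 SD of those, cut at about 17% in these data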;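 further: 0% = plate median of compound wells and 100% = probe without SIAE protein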
mABHD4 FP – ABHD4 (mouse) inhibition, primary FP screen; Q8VD66; purified mABHD4, FP-Rh probe fluorescence polarization; inhibition, % at 8.92 µM; actives 0.54% (n = 370,000); AID 720543;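 active means inhibition exceeding the mean over every tested compound plus 3 SD, cut at about 30% in these data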;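 further: 0% = plate median of compound wells and 100% = S159A mutant with DMSO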
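Assay system: mABHD4 protein; medium: HEPES pH 7.0, NaCl, Pluronic buffer; dosing: 8.92 µM, single dose; schedule: 45 min + 60 min at 25 °C; signal: FP readout, ex 525 nm / em 598 nm; read-out: normalized percent inhibition of probe labeling; repeats: single replicate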
TCR CD3 inh – human TCR-CD3 binding inhibition. TAMRA-labeled TCR probe fluorescence, biochemical. inhibition, % at 9.4 µM. actives 0.37% (n = 360,000); in the data active means inhibition above about 19%;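 further: recombinant mutant TCR 2C K166C tagged with TAMRA read by polarization; 0% = receptor in buffer alone and 100% = receptor with positive control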
pPAFAH inh – pPAFAH (human) enzyme inhibition; Q13093; recombinant pPAFAH, FP-rhodamine probe fluorescence polarization; inhibition, % at 3.39 µM; actives 1.5% (n = 330,000);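 active means inhibition above the mean inhibition across the screen plus 3 SD, cut at about 25% in these data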;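 further: inhibitors block binding of the rhodamine activity-based probe so polarization drops; 0% = enzyme with DMSO and 100% = wells lacking pPAFAH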
Starred values were filed as active, the others as inactive; . = not tested or not shown. Most compounds without a hit are left out; they make up all but 2.3% or so of the library.

SMILES	HTRA1 inhibitor	SIAE primary	mABHD4 FP	TCR CD3 inh	pPAFAH inh
CCOC(=O)CSc1nnc(Cc2ccccc2)n1-c1ccc(C)cc1	-2	3	-2	7	32*
CC1(C)N([O-])c2cc([N+](=O)[O-])ccc2[N+]1=O	.	6	37*	16	31*
CC(C)Cc1ccc(C(C)NC(=O)Cc2ccc(S(=O)(=O)N3CCOCC3)s2)cc1 (stereo not drawn)	-13	-6	-10	-9	30*
COc1cc(-c2nnc(-c3cccs3)o2)cc(OC)c1OC	-3	18*	-5	-4	-3
c1ccc(Cn2cc(CCOCc3ccccn3)c3ccccc32)cc1	.	1	-7	-7	.
CCCCCCSC1=C(C#N)C(c2ccc(C)o2)CC(=O)N1 (stereo not drawn)	-14	-3	10	-5	25*
c1cc(CNc2ccc(N3CCOCC3)cc2)ccn1	8	6	22	12	9
COC(=O)[C@]12C[C@H](CC(=O)NCc3ccc(OC)c(OC)c3)C(=O)N(Cc3ccc4c(c3)OCO4)C1=C[C@H](C(C)(C)C)O[C@@H]2C	.	2	2	1	.
COC(=O)c1sc(-c2ccc(C(C)(C)C)cc2)cc1NC(=O)COCC(=O)O	.	-24	-16	-3	28*
COc1ccc(-c2cc(C(F)(F)F)nc(S(C)(=O)=O)n2)cc1	-35	-6	-6	2	29*
C[C@@H]1CN([C@@H](C)CO)C(=O)c2cc(NS(=O)(=O)c3cccs3)ccc2O[C@H]1CN(C)Cc1ccc(C(F)(F)F)cc1	-21	-2	-5	9	27*
COc1ccc(NS(=O)(=O)c2cccc(C(=O)NCC3(N4CCCCC4)CCCCC3)c2)cc1	-3	4	1	7	32*
CCn1c(SCc2ccccc2Cl)nnc1-c1ccccc1OC	.	8	-2	.	.
CCOC(=O)[C@]12CCCC=C1N(Cc1ccccc1)C(=O)[C@H](CC(=O)NCCCN1CCCC1=O)C2	.	6	-1	-1	.
CC(=O)OC[C@]12CC[C@H]3[C@@](C)(CC[C@H]4C(C)(C)CCC[C@]34C)[C@@H]1C[C@@H](C1=CC(=O)O[C@@H]1OC(C)=O)O2	.	.	.	.	7
Cc1ccc(C)c(SCC(=O)OCC(=O)c2ccco2)c1	-1	0	7	6	28*
Nc1ccc2oc(-c3ccccc3Cl)cc(=O)c2c1O	19	3	21	-2	28*
C/C(=N\Nc1ccc(S(=O)(=O)Nc2ccc(Cl)cc2)cc1[N+](=O)[O-])c1ccc(N2CCOCC2)cc1	9	24*	4	4	6
COc1ccc(C(=O)N2CCC(C)(C(=O)NS(=O)(=O)C3CC3)C2)cc1 (stereo not drawn)	.	6	0	1	.
Cc1c2cnn(CC(=O)Nc3c(F)c(F)cc(F)c3F)c(=O)c2c(C)n1Cc1ccccc1F	-18	-35	-20	11	27*
Cn1c(Nc2ccccc2)nc2ccccc21	-1	4	0	-2	0
COC(=O)C[C@@H]1CC[C@@H]2[C@@H](COc3ccc(NC(=O)Nc4cccc(Cl)c4)cc3C(=O)N2C)O1	.	3	4	.	.
COC(=O)[C@H](C(C)C)N(Cc1cn(Cc2ccccc2)nn1)S(=O)(=O)c1ccccc1Br	.	1	-1	.	.
COc1ccc(N2Cc3ccc(C(=O)N/N=C\c4ccc(O)cc4O)cc3C2)cc1	.	.	.	.	39*
COc1cc(C(C)=O)ccc1OCC(O)CN(CCO)Cc1ccccc1 (stereo not drawn)	12	1	1	-3	32*
SMILES	HTRA1 inhibitor	SIAE primary	mABHD4 FP	TCR CD3 inh	pPAFAH inh
COc1cc(S(=O)(=O)Nc2cccc(C)c2)ccc1NC(=O)c1cccnc1	-6	-1	0	5	30*
CCn1c(SCC(=O)N/N=C/C=C\c2ccco2)nc2ccccc21	2	14	11	-5	25*
CCN(CC)S(=O)(=O)c1cccc(N=Nc2sc(N)nc2C)c1	10	9	4	1	26*
C=CCn1c(SCC(=O)O)nnc1-c1cccc(Cl)c1	-1	3	-1	3	3
CCOc1ccc2c(c1)c(C(C)=O)c(C)n2-c1ccccc1	-17	-10	-13	-1	26*
CCOC(=O)[C@]12CCC=C1N(Cc1ccc3c(c1)OCO3)C(=O)[C@H](CC(=O)NCCC(C)C)C2	.	-3	5	17	.
Cc1nc2c(C(=O)NCc3ccc4c(c3)OCO4)c[nH]n2c(=O)c1Cl	-10	8	-7	-2	21
Cc1cccc(OCCC(=O)OCC(=O)Nc2c(C)nn(-c3ccccc3)c2C)c1	5	0	-7	0	29*
Oc1ccc2c(c1)C1CCCC1(N1CCOCC1)O2 (stereo not drawn)	-5	9	34*	11	19
COc1ccc(NS(=O)(=O)c2ccc(C(=O)NCC3(N4CCOCC4)CCCCC3)cc2)cc1	-2	4	-1	-1	31*
COc1ccc(-n2c(C)cc(C(=O)CN3C(=O)NC4(CCCc5sccc54)C3=O)c2C)cc1 (stereo not drawn)	-39	-4	-10	0	25*
CC1=C(C(=O)OCCc2ccccc2)C(c2ccsc2)NC(=O)N1C (stereo not drawn)	-1	3	-5	2	28*
CCOC(=O)c1[nH]c2ccc(C)cc2c1NC(=O)CN1CCCCC1	-1	2	1	-2	4
CCC(CC)C(=O)Nc1cccc(C(=O)Nc2ccc(S(=O)(=O)Nc3ccc(C)cc3)cc2)c1	-131	-166	-138	24*	21
Cc1ccc(C(=O)C2CCN(CC(=O)NCc3cccs3)CC2)cc1	.	8	5	.	.
N#Cc1c(NC(=O)c2ccco2)sc2c1CCC2	6	11	16	10	30*
Cc1ccccc1CN1CCCCC(NC(=O)c2ccc(F)cc2F)C1=O (stereo not drawn)	.	0	1	.	.
Cc1ccc(N=C2NC(=O)/C(=C/c3cccn3C)S2)c(C)c1	-3	3	-2	-2	25*
COc1ccc(S(=O)(=O)Nc2ccc(Cl)cn2)cc1	4	-7	2	0	4
CN(C)c1ccc(NC(=O)NC2CCCCN(Cc3cccc(Cl)c3)C2=O)cc1 (stereo not drawn)	.	-10	11	.	.
CCN(CC(=O)NCc1cccs1)C(=O)c1cccc(S(=O)(=O)Nc2cccc(C)c2)c1	-1	2	-3	2	31*
CS(=O)(=O)Nc1ccc(C(=O)NCCc2ccccc2)cc1	5	19*	7	1	-2
C=CCn1c(O)c(N=NC(=O)CNC(=O)/C=C/c2ccc(OC)cc2)c2ccccc21	-15	-5	-2	9	-1
CC(C)CNS(=O)(=O)/C=C/c1ccccc1CNC(=O)OC(C)(C)C	.	-2	-9	.	.
O=C(NCCc1ccccc1)c1ccccc1Cl	3	-1	-4	-6	-5
CN(C)c1ccc(/C=C2\SC(N3CCCCC3)=NC2=O)cc1	-2	5	5	10	28*
O=C(O)c1cc(NC(=O)c2ccc(Cl)c([N+](=O)[O-])c2)cc(C(=O)O)c1	-3	0	1	0	-7
COC(=O)C1CN(Cc2ccc(OC)cc2)CCS(=O)(=O)N1Cc1cn(Cc2ccc(F)cc2)nn1 (stereo not drawn)	.	5	-1	.	.
O=C(c1ccco1)N1CCCC(Nc2ccc3c(c2)OCCO3)C1 (stereo not drawn)	8	5	-3	3	0
